The target in assay [1] is T1, C-C chemokine receptor type 3 (Homo sapiens) (UniProt P51677).
T1 sequence (whole entry): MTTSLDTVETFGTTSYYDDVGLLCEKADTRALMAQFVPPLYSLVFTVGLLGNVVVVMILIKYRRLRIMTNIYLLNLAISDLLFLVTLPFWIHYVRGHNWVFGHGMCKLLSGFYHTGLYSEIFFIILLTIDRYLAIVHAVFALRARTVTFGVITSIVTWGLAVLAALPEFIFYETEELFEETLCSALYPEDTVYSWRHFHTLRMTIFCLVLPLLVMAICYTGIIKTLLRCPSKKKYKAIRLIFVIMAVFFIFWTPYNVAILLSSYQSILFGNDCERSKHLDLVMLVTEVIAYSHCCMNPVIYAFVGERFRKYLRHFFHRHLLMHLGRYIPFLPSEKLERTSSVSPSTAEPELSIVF
Kind of assay: Reduction of human recombinant CCR3 expression in mouse L1.2 cells relative to control. The format is cell-based. Set-up: scale not given: the % may be the effect or the level left. The gist of the method: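 In duplicate, 1 × 10^6 CCR3-L1.2 cells in ice-cold medium were warmed to 37°C for 20 min, then given stimulus (100 nM CCL11 or 10 μM compound) for 20 min; ice-held tubes and a buffer tube served as controls. Surface CCR3 was measured by anti-CCR3 flow cytometry as mean fluorescence minus isotype, expressed as % of buffer-treated cells.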

Assay [2] has as its target T1, C-C chemokine receptor type 3 (Homo sapiens). Put plainly: Agonist activity at human recombinant CCR3 expressed in mouse L1.2 cells assessed as induction of chemotaxis. The format is functional, cell-based. The method, boiled down: (§1)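 L1.2 cells transfected with CCR3 (stable line kept in 1 mg/ml G-418, or transient electroporation at 1 μg DNA/1 × 10^6 cells, then overnight 10 mM sodium butyrate). Duplicate agonist concentrations in RPMI/0.1% BSA were placed in the lower wells and 2 × 10^5 cells on the upper filter (5 μm pores). After 5 h at 37°C, 5% CO2, migrated cells were counted by hemocytometer and expressed as % migrating.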

Assay [3] has as its system T2, C-C chemokine receptor type 3 (Homo sapiens), P51677 [E287Q].
T2 sequence (whole entry): T1 sequence (whole entry) with E287Q
Kind of assay: Agonist activity at human recombinant CCR3 E287Q mutant expressed in mouse L1.2 cells assessed as induction of chemotaxis. The format is functional, cell-based. The gist of the method: as §1

Assay [4] relates to T3, C-C chemokine receptor type 3 (Homo sapiens), P51677 [Y41A].
T3 sequence (whole entry): T1 sequence (whole entry) with Y41A
Put plainly: Agonist activity at human recombinant CCR3 Y41A mutant expressed in mouse L1.2 cells assessed as induction of chemotaxis. The format is functional, cell-based. The gist of the method: as §1

Assay [5] concerns the target T1, C-C chemokine receptor type 3 (Homo sapiens). Kind of assay: Agonist activity at human recombinant CCR3 expressed in mouse L1.2 cells assessed as receptor internalization at 10 uM after 20 mins by flow cytometry. A general note: In flow cytometry, cells or beads pass a laser one at a time.
Assay [6] has the same target. Kind of assay: Agonist activity at human recombinant CCR3 expressed in eosinophils. The format is functional. The method, boiled down:
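Gated autofluorescence forward scatter (shape change) assay. Granulocytes from healthy-donor blood were isolated on plasma/Percoll gradients and pre-incubated at 5×10^6 cells/ml for 30 min at room temperature in GAFS buffer (PBS, 0.9 mM CaCl2, 0.5 mM MgCl2, 10 mM HEPES, 10 mM glucose, 0.1% BSA). Cells were exposed to varying compound concentrations for 4 min at 37°C, chilled, fixed and read by flow cytometry.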

Assay [7] relates to T4, C-C chemokine receptor type 3 (Homo sapiens), P51677 [Y113A].
T4 sequence (whole entry): T1 sequence (whole entry) with Y113A
Put plainly: Agonist activity at human recombinant CCR3 Y113A mutant expressed in mouse L1.2 cells assessed as induction of chemotaxis. The format is functional, cell-based. The method, boiled down:
as §1

Molecules are shown by their SMILES. Residue numbers refer to the chain shown, from its start. The source made the active and inactive calls. The rule behind the calls is not given here.

For `O=C(Cc1cccc2occc12)Nc1cc[n+](CCCc2ccccc2)c(Br)c1`, the Activity in assay [1] is 59.4%; in assay [2] it was “Dose-dependent effect”; in assay [6], “Dose-dependent effect”. In addition, the result in assay [3], in assay [4] and in assay [7] was inactive. In assay [5], the result was Active.
